An excerpt weighted towards active compounds, which were near 4.3% of everything screened.
GalR3 antag – blocks the human galanin receptor 3 | hit rate 0.44% among 360,000 | HEK293 GalR3-CNG cAMP membrane potential fluorescence; galR3 body fused to GalR1 C-terminus | inhibition, % at 3 µM | AID 651719;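 active = inhibition above the screen-wide average plus 3 SD, cut at about 13% in these data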;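 also: forskolin and galanin both at EC90 stimulate the cells; cAMP rise reported by CNG channel membrane potential dye signal; 0% = forskolin plus galanin with DMSO and 100% = forskolin alone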
Target sequence (O60755 1-299 limits assumed): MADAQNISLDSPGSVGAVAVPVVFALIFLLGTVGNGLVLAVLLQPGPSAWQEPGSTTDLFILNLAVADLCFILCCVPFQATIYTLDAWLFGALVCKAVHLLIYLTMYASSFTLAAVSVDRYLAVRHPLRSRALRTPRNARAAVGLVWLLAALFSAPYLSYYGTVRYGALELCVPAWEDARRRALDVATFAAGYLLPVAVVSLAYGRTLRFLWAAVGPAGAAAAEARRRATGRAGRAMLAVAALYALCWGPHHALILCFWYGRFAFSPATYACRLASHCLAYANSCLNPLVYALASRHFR
CHO parental Ca – counter-screen for OX1R antagonists: effect in parental CHO cells; parental CHO-K1, ATP-induced calcium, Fluo-8 fluorescence; inhibition, % at 5.6 µM; hit rate 0.63% among 330,000; AID 463079;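 active = inhibition above that plate's mean sample inhibition plus 3 SD, cut at about 26% in these data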;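 also: 0% = ATP-challenged DMSO wells and 100% = DMSO wells without ATP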
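Test system: untransfected parental CHO cell line; also added: ATP stimulus; dosing: 5.6 µM, single dose; signal: calcium-sensitive Fluo-8 fluorescence; measure: percent inhibition of ATP-evoked calcium rise, normalized to controls; benchmarks: low control ATP plus DMSO, high control DMSO only; replication: one well per compound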
TAAR1 antagonist – antagonists of human TAAR1. CHO RD-HGA16 TAAR1, Fluo-8 calcium fluorescence, antagonist. inhibition, % at 3 µM. hit rate 1.5% among 360,000;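 active = inhibition above a per-plate cutoff, the mean inhibition of test compounds on that plate plus 3 SD, cut at about 49% in these data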;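 also: 0% = DMSO plus EC80 beta-PEA response and 100% = DMSO alone without agonist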
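Test system – hTAAR1-expressing CHO RD-HGA16 cells, Gα16-coupled · Also added – β-PEA at EC80 concentration, post-compound challenge · Compound – 3 µM, single point · Incubation – dye loading 75 min at 37 °C, then 30 min room temperature · Measured by – Fluo-8 intracellular calcium dye fluorescence, real-time kinetic reads · Benchmarks – vehicle and agonist controls · Replicates – singlicate, one well per test compound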
TAAR1 ag – agonists of human TAAR1 | Q96RJ0 | hit rate 0.99% among 360,000 | CHO RD-HGA16 TAAR1, Fluo-8 calcium fluorescence; vehicle wells 0%, saturating PEA agonist 100% | activation, % at 3 µM;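 active = activation above the mean activation of all test compounds in the run plus 3 SD, cut at about 38% in these data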
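System: CHO-derived RD-HGA16 cells with stable Gα16 and human TAAR1 / Times: 17-24 h plating, Fluo-8 75 min 37 °C, 30 min RT / Technique: calcium-sensitive Fluo-8 signal, excitation 470-495, emission 515-575 nm / Measure: % activation relative to PEA EC100 response / Benchmarks: DMSO and PEA EC100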
OX1R antag-1 – antagonists of human orexin 1 receptor | CHO/OX1R cells, Fluo-8 calcium fluorescence, orexin A | O43613 | inhibition, % at 5 µM | AID 434989 | hit rate 0.43% among 330,000;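 active = inhibition above its plate's threshold, mean inhibition of all tested compounds on the plate plus 3 SD, cut at about 37% in these data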;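 also: 0% = orexin A challenge wells and 100% = SB-334867-A antagonist wells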
OX1R antag-2 – antagonists of human orexin 1 receptor (OX1R); O43613; OX1R-expressing cells, FRET antagonist read-out; inhibition, % at 6.6 µM; hit rate 1.8% among 330,000; AID 485270; in the data active = inhibition mostly above about 38%, no sharp cut-off; inactive = mostly below about 40%;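 also: 0% = agonist challenge alone and 100% = reference antagonist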
* hit, by the source's call; / = no result given.

SMILES	GalR3 antag	CHO parental Ca	TAAR1 antagonist	TAAR1 ag	OX1R antag-1	OX1R antag-2
CN(C)/C=N/c1cc(=O)[nH]c(=O)n1CC1CC1	-1.0	-11.3	2.9	13.3	-17.0	9.0
Cc1ccc(S(=O)(=O)n2ccc3c(OCCOCCNCc4ccc(F)cc4)cccc32)cc1	-8.8	39.0*	39.6	23.0	24.8	-0.6
COC(=O)c1cccc(NC(=O)c2ccc3c(c2)C(=O)N(CC2CCCO2)C3=O)c1 (stereo not drawn)	-5.5	-2.7	27.8	14.8	-27.4	50.1
CCC(Oc1ccc2c(=O)c(-c3ccccc3OC)coc2c1)C(=O)OCc1ccccc1 (stereo not drawn)	-2.1	57.3*	54.9*	-1.3	-6.8	6.8
COc1ccc(C(=O)c2ccc(OC)c(OC)c2)cc1OC	-5.9	-0.2	15.2	9.8	-23.3	4.9
Cc1csc(N/N=C/c2ccc(O)c([N+](=O)[O-])c2)n1	-3.1	-1.2	3.7	5.5	-3.2	33.7
CCc1ccc(S(=O)(=O)/N=C2\C=C(Nc3cccc(C(=O)O)c3)C(=O)c3ccccc32)cc1	-9.9	-7.1	0.4	-0.5	-12.7	45.6*
COc1cccc(Nc2nc(C(N)CC(C)C)cs2)n1 (stereo not drawn)	-6.8	/	-12.6	42.4*	/	/
COc1ccc(-c2ccc(/C=C3/C(=N)N4C=CSC4=NC3=O)o2)c([N+](=O)[O-])c1	4.6	-3.4	43.1	12.8	12.6	64.3*
CCOC(=O)C1=C(COC(=O)/C=C/c2ccc(F)cc2)NC(=O)NC1C (stereo not drawn)	-5.6	/	55.3*	18.4	/	/
O=C(NC1CCN(Cc2ccccc2)CC1)C1CCN(S(=O)(=O)c2cccc3nsnc23)CC1	-4.8	-16.5	18.4	2.2	-19.6	71.1*
O=C(NCCCN1CCOCC1)c1cc(Cl)ccc1OCc1ccccc1	-5.8	-18.3	-17.0	0.5	-36.8	2.6
O=C(Nc1ccc(NC(=O)c2ccccc2F)cn1)c1ccco1	-10.2	-2.6	11.8	4.1	-1.4	9.6
Cc1cc(S(=O)(=O)N2CCCOC2CNC(=O)C(=O)NCCc2ccco2)ccc1F (stereo not drawn)	-2.8	-17.6	-11.7	0.0	11.0	61.5*
CCOc1ccccc1C(=O)Nc1ccsc1C(=O)OC	-8.1	-14.7	-18.4	-0.4	-19.7	69.0*
O=C(O)c1cc(NC(=O)c2ccco2)cc(NC(=O)c2ccco2)c1	-3.0	0.3	-17.6	-0.3	-3.8	4.8
Cc1c2cnccc2c(C)c2c1oc1ccccc12	-3.9	/	-34.4	3.3	/	/
O=C(Nc1cccc(-c2ccc(N3CCOCC3)nn2)c1)c1ccccc1	-2.3	0.4	34.7	5.3	-27.0	11.7
O=C(NCCn1cc(SCc2ccccc2F)c2ccccc21)c1c(F)cccc1F	/	80.2*	82.7*	2.0	1.9	25.5
O=C(NCc1n[nH]c(=S)n1-c1cccc(C(F)(F)F)c1)c1ccc(S(=O)(=O)N2CCCC2)cc1	2.3	-3.9	-2.5	7.9	9.5	50.1*
O=C(CSc1nc2ccccc2c(=O)n1NC(=O)Cc1ccccc1)NCc1ccccc1	-3.8	-6.5	4.3	2.9	-10.9	46.0*
CC(Oc1ccc(Cl)cc1Cl)C(=O)NNC(=O)c1cccnc1 (stereo not drawn)	2.7	-16.2	4.1	-0.1	-13.0	11.2
CC(C)N(Cc1nc(-c2ccccc2)no1)C(=O)COc1ccccc1	/	-15.2	-0.2	-2.5	-28.1	30.5
O=C1NC[C@@H](CCCCN2C[C@H](Cc3ccccc3)N(CCc3ccc(O)cc3)C(=O)C2=O)N(CC2CCCCC2)C1=O	-6.8	/	-11.1	8.2	/	/
COc1ccc(C(=O)Nc2cccc(-c3csc(C)n3)c2)cc1S(=O)(=O)N1CCCC1	-4.1	-19.4	52.3*	20.8	-21.6	8.8
Cc1ccc(NC(=O)C2(NC(=O)c3ccccn3)CCCCC2)cc1Br	-0.9	-23.6	-35.1	1.4	-3.8	67.7*
COc1ccc(NS(=O)(=O)c2cc(NS(=O)(=O)c3cc(C(=O)O)ccc3OC)ccc2C)cc1	-1.8	/	-5.8	3.1	/	/
C=CC[C@@H](CC(=O)N(CCO)Cc1ccccc1)C(=O)N[C@@H](COC(=O)[C@@H](CC=C)CC(=O)OC(C)(C)C)Cc1c[nH]c2ccccc12	1.8	9.6	55.3*	14.2	6.2	1.8
